An excerpt weighted towards active compounds, which were near 4.1% of everything screened.
KCC2 mod: modulators of human KCC2 chloride dependent transport | B-score of Tl+ flux slope (higher = more flux/activation; lower = inhibition) at 10 µM | Q9H2X9 | KCC2 cells, thallium flux FluoZin-2 fluorescence | 190,000 compounds, 2.2% hits;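 active = thallium flux slope and its plate-corrected score both differing from the plate sample mean at a set confidence after two filtering rounds, in either direction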;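 note: slope of fluorescence scaled to starting intensity during 10 to 20 s after thallium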
hERG protect: hERG (human) protection from proarrhythmic block; CHO-hERG, FluxOR thallium flux, dofetilide IC70 present; activation (rescue from dofetilide block), less the hit threshold, % at 10 µM; 310,000 compounds, 0.51% hits;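 active = activation above the mean of controls blocked by dofetilide plus 5 SD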;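 note: thallium influx through hERG after potassium depolarization seen as dye fluorescence rise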
KCNQ1 inh: inhibitors of human KCNQ1 potassium channel. 310,000 compounds, 1.3% hits. CHO-K1 KCNQ1, FluxOR thallium flux fluorescence; active compounds read high. B-score at 10 µM. AID 2642. P51787;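 active = compounds whose thallium flux B-score, printed positive for inhibition, exceeds three library SD while starting fluorescence stays within three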;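 note: channel opened by potassium depolarization with thallium stimulus after 20 min compound exposure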
KCNK3 block: human KCNK3 channel inhibition, primary screen. CHO-KCNK3 thallium flux, FluxOR fluorescence; active compounds read low. 340,000 compounds, 0.84% hits. AID 602410. B-score at 10 µM. O14649;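 active = B-score under library mean minus 4 SD, starting fluorescence ratio at most library mean plus 5 SD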;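 note: more negative B-score means stronger inhibition of thallium flux through KCNK3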
Target sequence (O14649 whole entry, looked up): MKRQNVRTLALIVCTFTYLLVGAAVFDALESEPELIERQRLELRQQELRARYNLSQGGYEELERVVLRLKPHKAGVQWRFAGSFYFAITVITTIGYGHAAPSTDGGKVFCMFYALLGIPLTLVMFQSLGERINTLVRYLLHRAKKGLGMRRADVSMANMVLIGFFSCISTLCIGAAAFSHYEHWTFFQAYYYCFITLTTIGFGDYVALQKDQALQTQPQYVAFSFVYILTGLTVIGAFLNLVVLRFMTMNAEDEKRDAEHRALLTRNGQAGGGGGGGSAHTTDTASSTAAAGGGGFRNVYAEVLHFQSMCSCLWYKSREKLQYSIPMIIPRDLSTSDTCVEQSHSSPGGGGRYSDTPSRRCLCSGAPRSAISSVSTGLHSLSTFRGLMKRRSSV
KCNK9 block: human KCNK9 channel inhibition | Q9NPC2 | HEK293 KCNK9, FluxOR thallium flux fluorescence; active compounds read low | AID 488922 | B-score at 10 µM | 310,000 compounds, 1.2% hits;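 active = ratio B-score over 3 SD below the library mean, with starting fluorescence within 5 SD of its mean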;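 note: negative B-score means less thallium flux so channel inhibition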
Target sequence (Q9NPC2 whole entry, looked up): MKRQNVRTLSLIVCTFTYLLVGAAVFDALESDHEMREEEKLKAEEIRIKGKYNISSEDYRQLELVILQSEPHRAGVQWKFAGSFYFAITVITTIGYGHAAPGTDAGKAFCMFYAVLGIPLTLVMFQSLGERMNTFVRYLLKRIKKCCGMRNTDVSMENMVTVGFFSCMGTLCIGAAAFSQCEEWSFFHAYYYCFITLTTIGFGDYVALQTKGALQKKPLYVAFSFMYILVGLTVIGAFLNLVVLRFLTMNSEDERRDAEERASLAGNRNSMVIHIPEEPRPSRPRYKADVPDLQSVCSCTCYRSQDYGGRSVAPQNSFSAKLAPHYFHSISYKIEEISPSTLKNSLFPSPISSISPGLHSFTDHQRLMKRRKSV
KCNQ1 act: potentiators or activators of human KCNQ1 potassium channel. P51787. CHO-K1 KCNQ1, thallium flux FluxOR fluorescence; active compounds read high. B-score at 10 µM. 310,000 compounds, 0.35% hits;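 active = fluorescence ratio B-score, a plate-corrected score, at least three library SD, with initial intensity B-score within 5 SD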
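Test system: CHO-K1 cells stably expressing KCNQ1 / Medium: assay buffer / Also added: depolarizing K+/Tl+ stimulus, K2SO4 and Tl2SO4 each 12.5 mM in 5x stock / Incubation: 90 min dye loading and 20 min compound exposure, both at room temperature / Signal: thallium influx via FluxOR fluorescence, kinetic imaging / Evaluation: B score of baseline-normalized fluorescence ratio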
KCC2 sec1: confirmation of human KCC2 transport modulators | normalised thallium flux (F/F0 slope) at 10 µM | 3,700 compounds, 15% hits | AID 1713 | HEK293-KCC2, thallium flux, FluoZin2 fluorescence; active compounds read high | shares compounds with KCC2 mod;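 active = thallium flux slope above the same plate's solvent-only control mean plus 3 SD; inconclusive = the two replicate wells disagree; inactive = no significant difference from solvent-only control wells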
KCC2 bumet counter: bumetanide-insensitive thallium flux in KCC2 cells with ouabain, counter-screen; shares compounds with KCC2 mod; 3,700 compounds, 49% hits; normalized thallium flux at 10 µM; HEK293-KCC2 + bumetanide/ouabain, thallium flux FluoZin2; active compounds read high;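 active = thallium entry rate above the same plate's blocked-transporter control wells by more than 3 SD; inconclusive = the two repeat wells disagree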;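 note: raw slope of fluorescence over initial fluorescence between 10 and 20 s after thallium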
KCC2 sec2: KCC2 (human) modulation, second secondary assay. shares compounds with KCC2 mod. 3,700 compounds, 23% hits. HEK293-KCC2, thallium flux FluoZin2 fluorescence; actives lie on both sides; F/F0 rise rate, 10–20 s post-thallium. normalized thallium flux at 10 µM;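 active = thallium flux slope more than 3 SD above or below the plate's solvent-only control mean, mostly below; inconclusive = the two repeat wells disagreed; inactive = no significant shift from solvent-only controls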
HEK counter1: acts in parental HEK cells, KCC2 counter-screen | AID 1716 | shares compounds with KCC2 mod | 3,700 compounds, 46% hits | HEK293 parental cells, thallium flux FluoZin2, ouabain; baseline-ratio fluorescence slope, 10–20 s after thallium | thallium flux rate (normalised fluorescence) at 10 µM;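 active = thallium flux rate significantly above the same plate's solvent-only control wells, beyond their mean plus 3 SD; inconclusive = the two replicate wells gave conflicting results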
KCC2 ouabain: KCC2 (human) modulation, ouabain retest | 3,700 compounds, 48% hits | shares compounds with KCC2 mod | HEK293-KCC2, thallium flux FluoZin2 fluorescence; bidirectional: low = inhibitor, high = activator | raw Tl+ flux slope (below DMSO = inhibition, above = activation) at 10 µM | AID 1717;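 active = thallium flux slope beyond 3 SD from same-plate DMSO control mean in most replicates, usually higher, sometimes lower; inconclusive = repeat tests gave conflicting results; inactive = no significant difference from controls in most replicates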;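 note: slope of initial-normalized fluorescence between seconds 10 and 20 after thallium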
HEK293 Tl flux2: acts in parental HEK cells, second KCC2 counter-screen; shares compounds with KCC2 mod; HEK293 parental, thallium flux FluoZin-2 fluorescence slope; thallium flux slope at 10 µM; 3,700 compounds, 33% hits; AID 1718;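 active = thallium flux slope above the same plate's solvent-control mean plus 3 SD in both duplicate wells; inconclusive = duplicate wells that disagreed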;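 note: run without ouabain in cells lacking the KCC2 cotransporter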
Hits are given with their value; - = inactive; ? = inconclusive; . = not tested or not shown.

SMILES | KCC2 mod | hERG protect | KCNQ1 inh | KCNK3 block | KCNK9 block | KCNQ1 act | KCC2 sec1 | KCC2 bumet counter | KCC2 sec2 | HEK counter1 | KCC2 ouabain | HEK293 Tl flux2
O=c1c2cccnc2[nH]c(=S)n1CCC1=CCCCC1 | 68 | 31 | - | - | - | 27 | 0.041 | 0.16 | 0.051 | 0.074 | 0.085 | 0.047
CC(=O)OC1CCC2(C)C3CCC4(C)C(C(C)=O)CCC4C3CC3OC32C1 (stereo not drawn) | . | . | . | - | . | . | . | . | . | . | . | .
O=[N+]([O-])c1ccc(CSc2nnc(SCc3ccccc3)s2)cc1 | -5.4 | - | - | - | - | - | - | - | 0.024 | - | 0.014 | -
O=[N+]([O-])c1ccc(C2CCCC/C2=N/O)c([N+](=O)[O-])c1 (stereo not drawn) | . | - | - | - | - | - | . | . | . | . | . | .
COC(=O)c1c(NC(=O)c2nc3ccccc3s2)sc2c1CCN(C(C)=O)C2 | - | . | . | - | . | . | . | . | . | . | . | .
Cc1csc(NC(=O)CSc2ccc(-c3ccccn3)nn2)n1 | -4.9 | - | - | - | - | - | - | - | 0.023 | ? | 0.012 | -
COc1cccc(/C=N/NC(=O)c2cc(-c3ccccn3)nc3ccccc23)c1O | . | . | . | - | . | . | . | . | . | . | . | .
O=C(CSc1ccc(-c2ccc(F)cc2)nn1)N1CCCc2ccccc21 | -3.7 | - | - | - | - | - | - | - | 0.02 | ? | 0.013 | -
N#C/C(=C(/O)COC(=O)CCC1CCCCC1)c1nc2ccccc2[nH]1 | - | - | - | - | - | - | . | . | . | . | . | .
CN(CCCn1c(=S)[nH]c2ncccc2c1=O)Cc1ccccc1 | 15 | - | - | - | - | - | ? | 0.057 | - | 0.022 | 0.057 | 0.014
O=C(NC(=S)Nc1ccc(CN2CCOCC2)cc1)c1cc2ccccc2o1 | 12.4 | - | - | - | - | - | - | 0.0162 | - | 0.0198 | 0.0294 | 0.015
C=C(C)c1cccc(C(C)(C)NC(=O)Nc2cc(C)ccn2)c1 | - | - | - | - | - | - | . | . | . | . | . | .
Cc1c(/C(O)=C2/C(=O)C(=O)N(CCN(C)C)C2c2ccc(C(C)C)cc2)cnn1-c1ccccc1 (stereo not drawn) | - | - | - | - | - | - | . | . | . | . | . | .
CCOC(=O)CN1NC2(CCC(C)CC2)NC1=S (stereo not drawn) | . | - | - | - | - | - | . | . | . | . | . | .
Cc1nc2ccc3nc(NC(=O)C4COc5ccccc5O4)sc3c2s1 (stereo not drawn) | 5.7 | - | - | - | - | - | - | 0.013 | - | 0.011 | ? | 0.014
COC(C[C@@H]1O[C@@H]1[C@H](O)[C@H](C)OCc1ccccc1)OC | . | - | - | - | - | - | - | - | - | - | - | -
N#Cc1c(Cl)nc(SCc2ccccc2)nc1-c1ccccc1 | -4.9 | . | . | . | . | . | - | - | 0.024 | 0.0055 | 0.014 | 0.0083
COC(=O)CNC(=S)NC(=O)c1ccc(C(C)(C)C)cc1 | 6.3 | - | - | - | - | - | - | 0.015 | - | 0.011 | ? | ?
O=C(CSc1nnnn1Cc1ccccc1)Nc1ccc2c(c1)OCCO2 | -5.1 | - | - | - | - | - | - | - | ? | - | ? | -
O=C(c1ccccc1SCc1ccc(F)cc1)N1CCOCC1 | -3.5 | - | - | - | - | - | - | ? | 0.024 | - | 0.014 | -
COC(=O)C1C2C=CC3(CN(CC4CCCO4)C(=O)C13)O2 (stereo not drawn) | - | - | - | - | - | - | . | . | . | . | . | .
CCSC1=C(C#N)C2(CCCCC2)C(C#N)=C(N)N1 | -4.1 | - | - | - | - | - | - | - | - | ? | - | -
O=C(CSc1nc(-c2ccccc2)nc2ccccc12)Nc1cccc(C(=O)O)c1 | 7.4 | - | - | - | - | - | - | 0.014 | - | 0.015 | 0.025 | 0.017
COCc1nc2ccccc2n1Cc1ccccc1 | . | - | - | - | - | - | . | . | . | . | . | .
Fc1ccc(-c2csc(=S)[nH]2)cc1 | 83 | 48 | - | - | - | 35 | 0.039 | 0.11 | 0.047 | 0.075 | 0.087 | 0.025
SMILES | KCC2 mod | hERG protect | KCNQ1 inh | KCNK3 block | KCNK9 block | KCNQ1 act | KCC2 sec1 | KCC2 bumet counter | KCC2 sec2 | HEK counter1 | KCC2 ouabain | HEK293 Tl flux2
CC(C)c1onc(C(=O)NCCc2ccccc2)c1[N+](=O)[O-] | -5.2 | - | - | - | - | - | - | - | 0.025 | - | ? | -
Cc1noc(C)c1S(=O)(=O)N1CCC(C(=O)N2CCN(c3ccc(F)cc3)CC2)CC1 | -4.9 | - | - | . | - | - | - | ? | 0.026 | - | ? | -
Cc1ccc2nsnc2c1NS(=O)(=O)c1c(C)ccc2nsnc12 | 7.6 | - | - | - | - | - | - | 0.0277 | - | 0.0204 | 0.0287 | 0.0192
CCc1cccc(CC)c1NC(=S)NCCc1c(C)[nH]c2ccccc12 | -3.8 | - | - | - | - | - | - | ? | - | ? | - | -
S=c1[nH]cc(Cc2ccccc2)s1 | 40 | - | - | - | - | - | 0.026 | 0.12 | - | 0.035 | 0.068 | 0.021
Cc1ccc2nc(NC(=O)c3ccco3)sc2c1 | - | - | - | - | - | - | . | . | . | . | . | .
CC(C)C(=O)NC(=S)Nc1ccccc1C(F)(F)F | . | - | - | - | - | - | . | . | . | . | . | .
O=C(CC(=O)c1c(F)cccc1Cl)c1ccccc1O | . | - | - | - | - | - | . | . | . | . | . | .
CC1S/C(=N\N=C\c2cccc([N+](=O)[O-])c2)N(C(C)(C)C)C1=O (stereo not drawn) | - | - | - | - | - | - | . | . | . | . | . | .
COc1ccc(C)cc1-n1c(SCC(=O)Nc2cc(C)on2)nc2ccccc2c1=O | - | - | - | - | - | - | . | . | . | . | . | .
CCC(Sc1nc(C)cc(=O)[nH]1)C(=O)Nc1sc2c(c1C#N)CCCC2 (stereo not drawn) | . | - | - | - | - | - | - | - | 0.0256 | - | - | -
Nc1nc(N)nc(-c2cc(Cl)ccc2Cl)n1 | . | - | - | - | - | - | . | . | . | . | . | .

Screens as filed in PubChem BioAssay.
